Active and inactive are the calls of the source. The calls are words filed in the database; no cut-off is given here.

The subject of data set [1] is HUVEC. The data set is described as follows: Cytoprotective activity against H2O2-induced oxidative stress in HUVEC cells after 18 hrs by Cell-Titer Blue assay. It counts as functional, cell-based. Conditions: Homo sapiens. Put shortly: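 Confluent HUVEC (population doublings 2–5, gelatin-coated 96-well) pretreated 5 h at 37 °C with compound at 1, 5, 20, 40 and 60 µM (DMSO stock diluted in MCDB 131), washed twice, exposed to 2 mM H2O2 for 1 h at 37 °C, then 18 h recovery in complete MCDB 131. Viability by 10% CellTiter-Blue fluorescence. % cytoprotection = (well − DMSO+H2O2 mean)/DMSO-only mean. EC50 by linear regression of first three points.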

Data set [2] relates to HUVEC. The experiment in a line: Cytoprotective activity against H2O2-induced oxidative stress in HUVEC cells at 20 uM after 18 hrs by Cell-Titer Blue assay. The format is functional, cell-based. The following applies: Homo sapiens. In outline: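 Confluent HUVEC (passage doublings 2–5) incubated 5 h at 37 °C with compound at 20 µM in MCDB 131 (from DMSO stock), washed twice with MCDB 131, then 2 mM H2O2 for 1 h at 37 °C. H2O2 removed, cells recovered 18 h in complete medium. Viability by 10% CellTiter-Blue fluorescence, compared with vehicle+H2O2 and unexposed cells. Mean ± SD, ANOVA with Tukey-Kramer.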

For data set [3], the system named is HUVEC. The experiment in a line: Cytotoxicity against HUVEC cells at 10 to 60 uM after 24 hrs by Cell-Ttiter blue assay. The format is cell-based. Conditions: human. Put shortly: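 Confluent HUVEC (population doublings 2–5) exposed 24 h at 37 °C to compound at 10, 20, 40 or 60 µM, diluted from DMSO stock into MCDB 131 (vehicle 0.1% DMSO). Medium replaced with 10% CellTiter-Blue for 2 h at 37 °C, fluorescence read at ex 545/em 590 nm. Viability expressed as % of vehicle control; below 90% of control scored toxic.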

Consider `O=C(/C=C/c1ccc(O)c(O)c1)OCCc1ccccc1` [CAFFEIC ACID PHENETHYL ESTER], for which, in the data set with HUVEC [1], the EC50 stood at 8 µM.

As to `O=C(/C=C/c1cc(O)c(O)c(F)c1)NCCc1ccccc1`, in the data set with HUVEC [2], the result was Active. Moreover, the Activity result in the data set with HUVEC [3] was “Toxic”.

`O=C(/C=C/c1ccc(O)c(F)c1)NCCc1ccccc1`: the result in the data set on HUVEC [2] was Active.

In the case of `O=C(/C=C/c1cc(O)c(O)cc1F)NCCc1ccccc1`, the result in the data set on HUVEC [2] was Active.

The compound `O=C(/C=C/c1ccc(O)c(O)c1)NCCc1ccccc1` [CAFFEIC ACID PHENETHYL AMIDE] yielded a concentration giving a half-maximal response (EC50) in the data set on HUVEC [1] of 2 µM. In other words, the single-digit micromolar range.
